The sample as a whole holds a higher share of hits than the screen did.
T cruzi growth-1: T. cruzi intracellular proliferation inhibitors, primary screen, cell-based, beta-gal Tulahuen parasites, NIH3T3 host, luminescence; T. cruzi beta-gal in NIH3T3, GalScreen luminescence, 90 h; inhibition, % at 8.34 µM; 77,000 compounds, 5.9% hits; AID 624255, 2012;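 active means mean inhibition above about 93%, with at least 55% of replicates each passing it, limit read from the data, passing the limit was not always enough; inconclusive means only one of those two conditions holds; inactive means neither condition holds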
IDH1 R132H inh: inhibitors of IDH1 R132H reductase, primary screen, biochemical, plate reader, single point; Isocitrate dehydrogenase [NADP] cytoplasmic (Homo sapiens), O75874; diaphorase/resazurin fluorescence, 60 min; inhibition, % at 10 µM; 70,000 compounds, 0.18% hits; AID 624101, 2012; in the data active means inhibition above about 34%; inconclusive means no clear call, values can overlap the other calls; inactive means below about 11%;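 further: 0% = DMSO and 100% = no enzyme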
KDM4C inh: inhibitors of GASC-1 (KDM4C) histone demethylase, primary screen, biochemical, single concentration HTS; Lysine-specific demethylase 4C (Homo sapiens), Q9H3R0; GST-KDM4C 2-372, H3K9me3 peptide, LANCE TR-FRET; inhibition, % at 12.5 µM; 96,000 compounds, 0.15% hits;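 active means mean replicate inhibition above about 25%, with at least 55% of replicates also reaching it, limit read from the data, passing the limit was not always enough; inconclusive means only one of those two conditions met; inactive means neither condition met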
Target sequence (Q9H3R0 2-372 limits assumed): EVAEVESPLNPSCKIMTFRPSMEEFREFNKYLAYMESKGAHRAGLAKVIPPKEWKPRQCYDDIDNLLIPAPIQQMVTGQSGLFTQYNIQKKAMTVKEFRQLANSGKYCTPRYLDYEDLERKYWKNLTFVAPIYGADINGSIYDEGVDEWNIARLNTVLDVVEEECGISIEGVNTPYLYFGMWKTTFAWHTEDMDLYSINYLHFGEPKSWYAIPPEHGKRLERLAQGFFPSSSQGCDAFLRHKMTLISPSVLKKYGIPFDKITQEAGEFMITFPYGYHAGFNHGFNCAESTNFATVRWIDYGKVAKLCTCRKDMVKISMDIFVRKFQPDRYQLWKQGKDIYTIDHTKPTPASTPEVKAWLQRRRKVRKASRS
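System: N-terminal GST-fused human GASC-1 (KDM4C) fragment, residues 2-372; amount: enzyme final amount 10 nM; incubation: reaction 30 min RT, detection step 1 h RT; medium: HEPES buffer, pH 7.5, plus ascorbate; technique: LANCE TR-FRET, Eu antibody, ULight-streptavidin, EDTA, ex 340 nm, em 618/671 nm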
T cruzi growth-2: T. cruzi intracellular proliferation inhibitors, confirmation, cell-based, NIH3T3 host, beta-gal parasite, luminescence, cherry-pick. inhibition, % at 8.35 µM. T. cruzi beta-gal in NIH3T3, GalScreen luminescence, 90 h. AID 651739, 2012. shares compounds with T cruzi growth-1. 5,600 compounds, 72% hits;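 active means mean replicate inhibition above about 95% and at least 55% of replicates individually reaching it, limit read from the data; inconclusive means only one of the two criteria is met; inactive means neither criterion is met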
T cruzi growth-3: inhibitors of intracellular T. cruzi replication, confirmation, NIH3T3 host cells, beta-gal parasites, cherry-pick, set 2; shares compounds with T cruzi growth-1; T. cruzi beta-gal in NIH3T3, GalScreen luminescence, 90 h; inhibition, % at 2.09 µM; 5,600 compounds, 21% hits;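 active means mean inhibition above about 95%, with at least 55% of replicates also reaching it, limit read from the data; inconclusive means meets just one of the two conditions; inactive means meets neither condition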;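 further: plate controls were neutral control median for no effect and positive control median for full effect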
NIH3T3 tox: cytotoxicity in mouse NIH/3T3 fibroblasts, confirmation, cytotoxicity control for T. cruzi proliferation inhibitor project, cell-based, cherry-pick, single point. NIH/3T3 viability, CellTiter-Glo ATP luminescence, 90 h. shares compounds with T cruzi growth-1. AID 651742, 2012. 5,600 compounds, 14% hits. cytotoxicity (signal decrease), % at 8.35 µM;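 active means mean signal decrease across replicates above about 35% based on untreated-well scatter, with enough replicates individually passing, limit read from the data; inconclusive means no rule stated though some were filed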;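 further: 0% = median of neutral control wells and 100% = median of positive control wells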
NIH3T3 tox 2: NIH/3T3 fibroblast cytotoxicity, confirmation, cytotoxicity control, cell-based, cherry-pick, single point, set 2; shares compounds with T cruzi growth-1; NIH/3T3 viability, CellTiter-Glo ATP luminescence, 90 h; inhibition, % at 24.9 µM; 5,600 compounds, 56% hits; AID 651744, 2012;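 active means mean loss of cell viability signal at or above a set limit, and enough replicates individually reaching it; inconclusive means meets only the mean limit or only the replicate share; inactive means meets neither condition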;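 further: 0% = median of neutral control wells and 100% = median of positive control wells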
* marks the source's active call; other numbers are inactive results; ? = inconclusive; / = no result shown.

SMILES	T cruzi growth-1	IDH1 R132H inh	KDM4C inh	T cruzi growth-2	T cruzi growth-3	NIH3T3 tox	NIH3T3 tox 2
COc1ccc(OC(C)c2nc(-c3ccncc3)no2)cc1 (stereo unspecified)	/	3.1	/	/	/	/	/
Cc1cccc(S(=O)(=O)N2C[C@@H]3[C@H](c4ccccc42)[C@H](CO)N3Cc2ccc3c(c2)OCO3)c1	108.5*	/	-0.5	100.8*	108.4*	24.1	-30.9
C[C@H](CO)N1C[C@H](C)[C@@H](CN(C)Cc2ccc3c(c2)OCO3)OCCCC[C@H](C)Oc2ccc(NC(=O)Nc3ccc4c(c3)OCO4)cc2C1=O	90.8	/	0.7	/	/	/	/
C/C=C/c1ccc2c(c1)O[C@@H](CN(C)Cc1ccccc1)[C@@H](C)CN([C@@H](C)CO)S2(=O)=O	36.8	-7.2	7.5	/	/	/	/
CCc1ccccc1NC(=O)c1ccccc1S(=O)(=O)c1ccccc1[N+](=O)[O-]	/	-0.3	/	/	/	/	/
N#Cc1cc2c(nc1SCC(=O)Nc1ccccc1C(F)(F)F)CCC2	/	-1.0	/	/	/	/	/
CCCN(C)C[C@@H]1Oc2cc(C#CC3CCCC3)ccc2S(=O)(=O)N([C@@H](C)CO)C[C@@H]1C	99.2*	0.0	-0.3	113.5*	90.8	23.0	103.6*
CCOc1cc(C)c(Cl)cc1S(=O)(=O)NCc1ccccn1	/	-0.6	/	/	/	/	/
C[C@@H]1CN([C@H](C)CO)C(=O)c2cc(NC(=O)Nc3ccc4c(c3)OCO4)ccc2O[C@@H](C)CCCCO[C@H]1CN(C)Cc1ccc2c(c1)OCO2	/	/	0.3	/	/	/	/
N#Cc1ccccc1Sc1ccccc1C(=O)Nc1cccc(CCc2ccccn2)c1	/	0.3	/	/	/	/	/
C[C@@H]1CCCCO[C@@H](CN(C)C(=O)c2ccccc2)[C@H](C)CN([C@@H](C)CO)C(=O)c2cc(NC(=O)Nc3ccc(C(F)(F)F)cc3)ccc2O1	102.2*	1.1	-0.2	105.2*	107.8*	-7.8	-5.7
COc1ccc(CN(C)C[C@H]2OCCCC[C@@H](C)Oc3ccc(NS(=O)(=O)c4ccc(Cl)cc4)cc3C(=O)N([C@H](C)CO)C[C@@H]2C)cc1	44.1	/	6.2	/	/	/	/
C[C@H](CO)N1C[C@H](C)[C@@H](CN(C)S(=O)(=O)c2ccc(F)cc2)OCCCC[C@H](C)Oc2ccc(NC(=O)Nc3ccc(C(F)(F)F)cc3)cc2C1=O	87.7	1.3	0.7	/	/	/	/
C[C@@H]1CCCCO[C@@H](CN(C)C(=O)Nc2ccc3c(c2)OCO3)[C@@H](C)CN([C@@H](C)CO)C(=O)c2cc(NC(=O)Cc3ccccc3)ccc2O1	32.3	/	-0.4	/	/	/	/
CCS(=O)(=O)N1CCCCN2[C@H](CO)[C@@H](c3ccc(C#Cc4ccccc4OC)cc3)[C@H]2C1	121.7*	/	-1.5	100.5*	50.6	45.4*	85.3*
O=C1c2ccccc2C(=O)N1CCSc1nnnn1-c1ccccc1	/	0.1	/	/	/	/	/
C[C@@H]1CCCCO[C@H](CN(C)CC2CCCCC2)[C@@H](C)CN([C@H](C)CO)C(=O)c2cc(NC(=O)Nc3cccc4ccccc34)ccc2O1	104.2	/	-0.6	/	/	/	/
CCC(=O)N1CC[C@@H]2[C@H]1c1cc(-c3ccccc3F)ccc1N(C)[C@H]2CO	91.5	/	0.6	/	/	/	/
COc1ccc(OC)c(NC(=O)CNC(=O)c2ccc(Cl)cc2)c1	/	0.4	/	/	/	/	/
CCOC(=O)c1ccc(NC(=O)CSc2nccc(=O)[nH]2)cc1	/	-0.1	/	/	/	/	/
Cc1noc(C)c1C(=O)NCc1ccccn1	/	0.6	/	/	/	/	/
CCc1cnc(N2[C@@H](C#N)[C@@H](c3ccc(-c4cccc(F)c4)cc3)[C@@H]2CO)s1	108.2*	/	0.7	100.9*	105.7*	29.3	60.0*
C[C@@H]1CCCCO[C@H](CN(C)C(=O)Nc2ccc3c(c2)OCO3)[C@H](C)CN([C@H](C)CO)C(=O)c2cc(NC(=O)CCCN(C)C)ccc2O1	104.0*	/	4.0	6.4	1.5	-0.6	8.1
Cc1ccc(-c2ccc([C@@H]3[C@@H](CO)N4CCCCN(C(=O)Nc5cccc(F)c5)C[C@@H]34)cc2)cc1	104.8*	/	-3.4	89.2	?	68.8*	104.8*
